Source: ChEMBL document CHEMBL1765020, “Synthesis and structure-affinity relationships of novel dibenzylideneacetone derivatives as probes for β-amyloid plaques” (J Med Chem, 2011)

Key:
[1] = tested on: Brain; assay: Ratio of drug uptake in ddY mouse brain at 1 uCi/100 uL, iv after 2 mins to drug uptake in ddY mouse brain at 1 uCi/100 uL, iv after 60 mins; format: ADME, organism-based; settings: in vivo
How it was run: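 Normal female ddY mice (5 weeks) received the radiotracer iv, and brain uptake (% ID/g, n = 4) was measured by gamma counting at 2 and 60 min. The index is brain uptake at 2 min divided by brain uptake at 60 min.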

[2] = Partition coefficient, log D of the compound; format: physicochemical; settings: octanol/water
How it was run: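 Radiotracer partitioned between n-octanol and PBS: vortexed 3 min at room temperature, centrifuged 5 min at 3000 rpm. Weighed samples of the octanol (100 μL) and buffer (500 μL) layers were counted. log D is the log of the ratio of counts per gram, octanol versus PBS.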

[3] = tested on: Blood; assay: Biodistribution in ddY mouse blood at 1 uCi/100 uL, iv after 2 mins by gamma counting; format: ADME, organism-based; settings: in vivo
How it was run: (§1)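 Normal female ddY mice (5 weeks, about 20 g; n = 4 per group) received radiotracer iv. Organs were removed and weighed at 2–120 min and counted in a γ-counter. Percent dose per gram of wet tissue was calculated against diluted aliquots of the injected material and reported as mean ± SD.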

[4] = tested on: Brain; assay: Biodistribution in ddY mouse brain at 1 uCi/100 uL, iv after 2 mins by gamma counting; format: ADME, organism-based; settings: in vivo; how it was run: as §1
[5] = tested on: Heart; assay: Biodistribution in ddY mouse heart at 1 uCi/100 uL, iv after 2 mins by gamma counting; format: ADME, organism-based; settings: in vivo; how it was run: as §1
[6] = tested on: Liver; assay: Biodistribution in ddY mouse liver at 1 uCi/100 uL, iv after 2 mins by gamma counting; format: ADME, organism-based; settings: in vivo
[7] = tested on: Spleen; assay: Biodistribution in ddY mouse spleen at 1 uCi/100 uL, iv after 2 mins by gamma counting; format: ADME, organism-based; settings: in vivo
[8] = tested on: Lung; assay: Biodistribution in ddY mouse lung at 1 uCi/100 uL, iv after 2 mins by gamma counting; format: ADME, organism-based; settings: in vivo
[9] = tested on: Kidney; assay: Biodistribution in ddY mouse kidney at 1 uCi/100 uL, iv after 2 mins by gamma counting; format: ADME, organism-based; settings: in vivo; how it was run: as §1
[10] = tested on: Stomach; assay: Biodistribution in ddY mouse stomach at 1 uCi/100 uL, iv after 2 mins by gamma counting; format: ADME, organism-based; settings: in vivo
[11] = tested on: Intestine; assay: Biodistribution in ddY mouse intestine at 1 uCi/100 uL, iv after 2 mins by gamma counting; format: ADME, organism-based; settings: in vivo; how it was run: as §1
[12] = tested on: Thyroid gland; assay: Biodistribution in ddY mouse thyroid at 1 uCi/100 uL, iv after 2 mins by gamma counting; format: ADME, organism-based; settings: in vivo
[13] = tested on: Blood; assay: Biodistribution in ddY mouse blood at 1 uCi/100 uL, iv after 15 mins by gamma counting; format: ADME, organism-based; settings: in vivo, 0.25 h; how it was run: as §1
[14] = tested on: Brain; assay: Biodistribution in ddY mouse brain at 1 uCi/100 uL, iv after 15 mins by gamma counting; format: ADME, organism-based; settings: in vivo, 0.25 h; how it was run: as §1
[15] = tested on: Heart; assay: Biodistribution in ddY mouse heart at 1 uCi/100 uL, iv after 15 mins by gamma counting; format: ADME, organism-based; settings: in vivo, 0.25 h; how it was run: as §1
[16] = tested on: Liver; assay: Biodistribution in ddY mouse liver at 1 uCi/100 uL, iv after 15 mins by gamma counting; format: ADME, organism-based; settings: in vivo, 0.25 h
[17] = tested on: Spleen; assay: Biodistribution in ddY mouse spleen at 1 uCi/100 uL, iv after 15 mins by gamma counting; format: ADME, organism-based; settings: in vivo, 0.25 h
[18] = tested on: Lung; assay: Biodistribution in ddY mouse lung at 1 uCi/100 uL, iv after 15 mins by gamma counting; format: ADME, organism-based; settings: in vivo, 0.25 h
[19] = tested on: Kidney; assay: Biodistribution in ddY mouse kidney at 1 uCi/100 uL, iv after 15 mins by gamma counting; format: ADME, organism-based; settings: in vivo, 0.25 h; how it was run: as §1
[20] = tested on: Stomach; assay: Biodistribution in ddY mouse stomach at 1 uCi/100 uL, iv after 15 mins by gamma counting; format: ADME, organism-based; settings: in vivo, 0.25 h
[21] = tested on: Intestine; assay: Biodistribution in ddY mouse intestine at 1 uCi/100 uL, iv after 15 mins by gamma counting; format: ADME, organism-based; settings: in vivo, 0.25 h; how it was run: as §1
[22] = tested on: Thyroid gland; assay: Biodistribution in ddY mouse thyroid at 1 uCi/100 uL, iv after 15 mins by gamma counting; format: ADME, organism-based; settings: in vivo, 0.25 h
[23] = tested on: Blood; assay: Biodistribution in ddY mouse blood at 1 uCi/100 uL, iv after 30 mins by gamma counting; format: ADME, organism-based; settings: in vivo, 0.5 h; how it was run: as §1
[24] = tested on: Brain; assay: Biodistribution in ddY mouse brain at 1 uCi/100 uL, iv after 30 mins by gamma counting; format: ADME, organism-based; settings: in vivo, 0.5 h; how it was run: as §1
[25] = tested on: Heart; assay: Biodistribution in ddY mouse heart at 1 uCi/100 uL, iv after 30 mins by gamma counting; format: ADME, organism-based; settings: in vivo, 0.5 h; how it was run: as §1
[26] = tested on: Liver; assay: Biodistribution in ddY mouse liver at 1 uCi/100 uL, iv after 30 mins by gamma counting; format: ADME, organism-based; settings: in vivo, 0.5 h
[27] = tested on: Spleen; assay: Biodistribution in ddY mouse spleen at 1 uCi/100 uL, iv after 30 mins by gamma counting; format: ADME, organism-based; settings: in vivo, 0.5 h
[28] = tested on: Lung; assay: Biodistribution in ddY mouse lung at 1 uCi/100 uL, iv after 30 mins by gamma counting; format: ADME, organism-based; settings: in vivo, 0.5 h
[29] = tested on: Kidney; assay: Biodistribution in ddY mouse kidney at 1 uCi/100 uL, iv after 30 mins by gamma counting; format: ADME, organism-based; settings: in vivo, 0.5 h
[30] = tested on: Stomach; assay: Biodistribution in ddY mouse stomach at 1 uCi/100 uL, iv after 30 mins by gamma counting; format: ADME, organism-based; settings: in vivo, 0.5 h
[31] = tested on: Intestine; assay: Biodistribution in ddY mouse intestine at 1 uCi/100 uL, iv after 30 mins by gamma counting; format: ADME, organism-based; settings: in vivo, 0.5 h; how it was run: as §1
[32] = tested on: Thyroid gland; assay: Biodistribution in ddY mouse thyroid at 1 uCi/100 uL, iv after 30 mins by gamma counting; format: ADME, organism-based; settings: in vivo, 0.5 h
[33] = tested on: Blood; assay: Biodistribution in ddY mouse blood at 1 uCi/100 uL, iv after 60 mins by gamma counting; format: ADME, organism-based; settings: in vivo, 1 h; how it was run: as §1
[34] = tested on: Brain; assay: Biodistribution in ddY mouse brain at 1 uCi/100 uL, iv after 60 mins by gamma counting; format: ADME, organism-based; settings: in vivo, 1 h; how it was run: as §1
[35] = tested on: Heart; assay: Biodistribution in ddY mouse heart at 1 uCi/100 uL, iv after 60 mins by gamma counting; format: ADME, organism-based; settings: in vivo, 1 h; how it was run: as §1
[36] = tested on: Liver; assay: Biodistribution in ddY mouse liver at 1 uCi/100 uL, iv after 60 mins by gamma counting; format: ADME, organism-based; settings: in vivo, 1 h
[37] = tested on: Spleen; assay: Biodistribution in ddY mouse spleen at 1 uCi/100 uL, iv after 60 mins by gamma counting; format: ADME, organism-based; settings: in vivo, 1 h
[38] = tested on: Lung; assay: Biodistribution in ddY mouse lung at 1 uCi/100 uL, iv after 60 mins by gamma counting; format: ADME, organism-based; settings: in vivo, 1 h
[39] = tested on: Kidney; assay: Biodistribution in ddY mouse kidney at 1 uCi/100 uL, iv after 60 mins by gamma counting; format: ADME, organism-based; settings: in vivo, 1 h
[40] = tested on: Stomach; assay: Biodistribution in ddY mouse stomach at 1 uCi/100 uL, iv after 60 mins by gamma counting; format: ADME, organism-based; settings: in vivo, 1 h
[41] = tested on: Intestine; assay: Biodistribution in ddY mouse intestine at 1 uCi/100 uL, iv after 60 mins by gamma counting; format: ADME, organism-based; settings: in vivo, 1 h; how it was run: as §1
[42] = tested on: Thyroid gland; assay: Biodistribution in ddY mouse thyroid at 1 uCi/100 uL, iv after 60 mins by gamma counting; format: ADME, organism-based; settings: in vivo, 1 h
[43] = tested on: Blood; assay: Biodistribution in ddY mouse blood at 1 uCi/100 uL, iv after 120 mins by gamma counting; format: ADME, organism-based; settings: in vivo, 2 h; how it was run: as §1
[44] = tested on: Brain; assay: Biodistribution in ddY mouse brain at 1 uCi/100 uL, iv after 120 mins by gamma counting; format: ADME, organism-based; settings: in vivo, 2 h; how it was run: as §1
[45] = tested on: Heart; assay: Biodistribution in ddY mouse heart at 1 uCi/100 uL, iv after 120 mins by gamma counting; format: ADME, organism-based; settings: in vivo, 2 h; how it was run: as §1
[46] = tested on: Liver; assay: Biodistribution in ddY mouse liver at 1 uCi/100 uL, iv after 120 mins by gamma counting; format: ADME, organism-based; settings: in vivo, 2 h
[47] = tested on: Spleen; assay: Biodistribution in ddY mouse spleen at 1 uCi/100 uL, iv after 120 mins by gamma counting; format: ADME, organism-based; settings: in vivo, 2 h
[48] = tested on: Lung; assay: Biodistribution in ddY mouse lung at 1 uCi/100 uL, iv after 120 mins by gamma counting; format: ADME, organism-based; settings: in vivo, 2 h
[49] = tested on: Kidney; assay: Biodistribution in ddY mouse kidney at 1 uCi/100 uL, iv after 120 mins by gamma counting; format: ADME, organism-based; settings: in vivo, 2 h; how it was run: as §1
[50] = tested on: Stomach; assay: Biodistribution in ddY mouse stomach at 1 uCi/100 uL, iv after 120 mins by gamma counting; format: ADME, organism-based; settings: in vivo, 2 h
[51] = tested on: Intestine; assay: Biodistribution in ddY mouse intestine at 1 uCi/100 uL, iv after 120 mins by gamma counting; format: ADME, organism-based; settings: in vivo, 2 h; how it was run: as §1
[52] = tested on: Thyroid gland; assay: Biodistribution in ddY mouse thyroid at 1 uCi/100 uL, iv after 120 mins by gamma counting; format: ADME, organism-based; settings: in vivo, 2 h

For `Nc1ccc(/C=C/C(=O)/C=C/c2ccc([125I])cc2)cc1`, the Ratio [1] was 8.44, the logD [2] was 3.26 and the Drug uptake [3] was 3.89 % ID/g. The Drug uptake [4] was 4.56 % ID/g, the Drug uptake [5] was 7.06 % ID/g and the Drug uptake [6] was 16.98 % ID/g. It also gave a Drug uptake [7] of 2.8 % ID/g, a Drug uptake [8] of 9.25 % ID/g and a Drug uptake [9] of 11.2 % ID/g. For the same compound, the Drug uptake [10] was 1.37 % ID/organ, the Drug uptake [11] was 2.27 % ID/g and the Drug uptake [12] was 8.64 % ID/g. The Drug uptake [13] was 4.93 % ID/g, the Drug uptake [14] was 2.37 % ID/g and the Drug uptake [15] was 3.45 % ID/g. The Drug uptake [16] was 29.08 % ID/g, the Drug uptake [17] was 2.02 % ID/g and the Drug uptake [18] was 6.06 % ID/g. For the same compound, the Drug uptake [19] was 22.81 % ID/g, the Drug uptake [20] was 3.1 % ID/organ and the Drug uptake [21] was 6.9 % ID/g. The Drug uptake [22] was 8.39 % ID/g, the Drug uptake [23] was 4.12 % ID/g and the Drug uptake [24] was 1.36 % ID/g. The Drug uptake [25] was 2.01 % ID/g, the Drug uptake [26] was 24.17 % ID/g and the Drug uptake [27] was 1.79 % ID/g. For the same compound, the Drug uptake [28] was 4.81 % ID/g, the Drug uptake [29] was 16.31 % ID/g and the Drug uptake [30] was 3.12 % ID/organ. The Drug uptake [31] was 10.85 % ID/g, the Drug uptake [32] was 11.49 % ID/g and the Drug uptake [33] was 1.72 % ID/g. The Drug uptake [34] was 0.54 % ID/g, the Drug uptake [35] was 0.83 % ID/g and the Drug uptake [36] was 16.43 % ID/g. The Drug uptake [37] was 0.8 % ID/g, the Drug uptake [38] was 2.43 % ID/g and the Drug uptake [39] was 9 % ID/g. The Drug uptake [40] was 2.12 % ID/organ, the Drug uptake [41] was 25.97 % ID/g and the Drug uptake [42] was 14.14 % ID/g. It also gave a Drug uptake [43] of 2.52 % ID/g, a Drug uptake [44] of 0.4 % ID/g and a Drug uptake [45] of 1.11 % ID/g. It also gave a Drug uptake [46] of 17.57 % ID/g, a Drug uptake [47] of 1.13 % ID/g and a Drug uptake [48] of 2.82 % ID/g. The Drug uptake [49] was 9.52 % ID/g, the Drug uptake [50] was 3.07 % ID/organ and the Drug uptake [51] was 25.7 % ID/g. For the same compound, the Drug uptake [52] was 21.98 % ID/g.
